For experiment [1], the system named is HL-60. Description: Cytotoxicity against human HL60 cells assessed as growth inhibition by MTT assay. The class given is functional, cell-based. An outline of the steps: (§1)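 Dose-response on HCT-116, OVCAR-8, HL-60 (leukemia) and SF-295 cells, with doxorubicin as positive control. IC50 is taken as the concentration inducing 50% inhibition of cell growth. Data come from three independent experiments, each run in triplicate.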
(Formazan colour is commonly taken as a measure of viable cells.)

Experiment [2] relates to SF-295. Description: Cytotoxicity against human SF295 cells assessed as growth inhibition by MTT assay. Type of experiment: functional, cell-based. Summed up: as §1
For experiment [3], the system named is HCT-116. Briefly: Cytotoxicity against human HCT116 cells assessed as growth inhibition by MTT assay. Type of experiment: functional, cell-based. An outline of the steps:
as §1

For experiment [4], the system named is OVCAR-8. Briefly: Cytotoxicity against human OVCAR8 cells assessed as growth inhibition by MTT assay. The class given is functional, cell-based. Summed up: as §1
The test system of experiment [5] is HCT-116. Description: Cytotoxicity against human HCT116 cells assessed as growth inhibition at 5 ug/ml by MTT assay. The class given is functional. Conditions: read-out: GI. Summed up:
(§2)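 Single-concentration MTT screen at 5 µg/mL across SF-295 (glioblastoma), OVCAR-8 (ovary) and HCT-116 (colon) cells. Read-out is percent growth inhibition, reported with sd.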

Experiment [6] has as its system SF-295. Briefly: Cytotoxicity against human SF295 cells assessed as growth inhibition at 5 ug/ml by MTT assay. The class given is functional. The conditions noted are these: read-out: GI. Summed up: as §2
The subject of experiment [7] is OVCAR-8. Briefly: Cytotoxicity against human OVCAR8 cells assessed as growth inhibition at 5 ug/ml by MTT assay. The class given is functional. The conditions noted are these: read-out: GI. Summed up:
as §2

The term IC50 denotes the midpoint of a concentration-inhibition curve. As for `Oc1ccccc1/C=N/Nc1cnc2ccccc2n1`, the IC50 was 0.819 µM in experiment [1], 2.31 µM in experiment [2], 4.94 µM in experiment [3] and 3.47 µM in experiment [4]. For the same compound, the inhibition of growth at 5 µg/mL in experiment [5] was 77%; in experiment [6], 61.5%; in experiment [7], 95.4%.
With `Clc1cccc(/C=N/Nc2cnc3ccccc3n2)c1Cl`, the IC50 in experiment [1] was found to be 10.8 µM; in experiment [2], 6.21 µM; in experiment [3] it was 7.01 µM; in experiment [4] it was 6.19 µM. Moreover, the inhibition of growth at 5 µg/mL in experiment [5] is 97.5%; in experiment [6] it was 84.3%; in experiment [7], 100%.
